Converted amounts (≈) assume the structure as drawn.

Usually MIC stands for the smallest concentration in the dilution series that meets the test's criterion for growth inhibition. For orientation: IC50 means the concentration needed to halve the response being measured. One may read the pIC50 as the IC50 on a negative log10 scale, so that one unit is a factor of ten.

Data set [1] deals with Escherichia coli. In words: Antibacterial activity against Escherichia coli BAS3023 harboring imp mutant by microdilution method. The format is functional. In outline: (§1)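 MICs determined by standard broth microdilution in cation-adjusted Mueller-Hinton Broth; E. coli BAS3023 carries an imp mutation conferring membrane permeability to small molecules, MG1655 K12 is wild type.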

The subject of the next data set is Bacillus spizizenii. In words: Antibacterial activity against Bacillus subtilis ATCC 6633 by microdilution method. The format is functional. Put shortly: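 Broth microdilution per standard protocol in cation-adjusted Mueller-Hinton broth; MIC taken as lowest inhibiting concentration.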
(In general: Dilution methods test growth across graded concentrations, often in twofold steps.)

Data set [2] in a line: Selectivity index, ratio of IC50 for African green monkey Vero cells to MIC for Mycobacterium tuberculosis H37Rv. In kind it is toxicity. In outline:
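SI computed as cytotoxic IC50 against Vero cells divided by MIC against M. tuberculosis; Mtb MIC from modified microplate Alamar blue assay.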

The nature of data set [3]: Inhibition of recombinant Escherichia coli topoisomerase 1a expressed in Escherichia coli assessed as reduction in enzyme-mediated relaxation of supercoiled pBAD/Thio DNA preincubated with enzyme followed by substrate addition measured after 30 mins by ethidium bromide staining based agarose gel electrophoresis method.
In data set [4] the test system is Mycobacterium tuberculosis. Nature of the data set: Antimycobacterial activity against Mycobacterium tuberculosis H37Rv after 7 days by microplate alamar blue assay. In kind it is functional. The settings on record: 168 h. In general terms: Alamar Blue is a resazurin reagent that responds to reducing activity.
The test system of the next data set is Vero. In words: Cytotoxicity against African green monkey Vero cells assessed as reduction in cell viability after 72 hrs by MTS assay. In kind it is cell-based. The settings on record: Chlorocebus sabaeus. A general note: Formazan colour is commonly taken as a measure of viable cells.
Data set [5] concerns Escherichia coli. In words: Antibacterial activity against Escherichia coli K12 MG1655 by microdilution method. In kind it is functional. The settings on record: K-12 substr. MG1655. Put shortly: as §1

Consider `Nc1ccc2c(c1)Oc1c(NC34CC5CC(CC(C5)C3)C4)c(F)cc3c(=O)c(C(=O)O)cn-2c13`, for which the MIC in the data set with Escherichia coli [1] is 3.12 µM (≈ 1.44 µg/mL); with Bacillus spizizenii, 12.5 µM (≈ 5.77 µg/mL); in data set [4] it was 38.4 µM (≈ 17.7 µg/mL); against Escherichia coli [5], greater than 200 µM. For the same compound, in data set [2], the “Selectivity Index” value was 0.8. Also, the concentration for half-maximal inhibition (IC50) was 3.9 to 7.8 µM in data set [3] and 30.7 µM in the data set with Vero. In addition, the negative-log IC50 (pIC50) in data set [3] stood at 5.23.

These data come from ChEMBL document CHEMBL4041482, “Synthesis, evaluation, and CoMFA study of fluoroquinophenoxazine derivatives as bacterial topoisomerase IA inhibitors” (Eur J Med Chem, 2017).
